Measurements: ChEMBL document CHEMBL3272012, “5-(Tetradecyloxy)-2-furancarboxylic acid and related hypolipidemic fatty acid-like alkyloxyarylcarboxylic acids” (J Med Chem, 1977)

Legend:
[1] = test system: Rattus norvegicus; assay: Increase in liver weight in Wistar rat at 201 umol/kg/day administered through diet for 4 days; format: ADME, organism-based; conditions: in vivo, po, 96 h
[2] = test system: Rattus norvegicus; assay: Hypolipidemic activity in Wistar rat assessed as reduction in plasma triglyceride level at 445 umol/kg/day administered through diet; format: functional
[3] = test system: Rattus norvegicus; assay: Hypolipidemic activity in Wistar rat assessed as reduction in plasma cholesterol level at 201 umol/kg/day administered through diet for 4 days; format: functional; conditions: 96 h
Procedure, shortened: (§1)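 Young male Wistar rats, 170-190 g at start, in groups of six, given compound mixed into Purina Lab Chow ad libitum for 4 or 10 days as stated. Daily dose was calculated from food consumption and body weight. Plasma was taken by cardiac puncture at the end and cholesterol measured by automated procedure. Results are % reduction versus a concurrent untreated control group, with Student's t test.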

[4] = test system: Rattus norvegicus; assay: Increase in cholesterol level in Wistar rat liver at 445 umol/kg/day administered through diet; format: ADME, organism-based; conditions: in vivo, po
[5] = test system: Rattus norvegicus; assay: Hypolipidemic activity in Wistar rat assessed as reduction in plasma triglyceride level at 201 umol/kg/day administered through diet for 4 days; format: functional; conditions: 96 h
Procedure, shortened: (§2)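 Young male Wistar rats, 170-190 g initial weight, six per group, fed drug mixed thoroughly into Purina Lab Chow ad libitum for the stated days; daily dose calculated from food consumption and body weight. Bled by cardiac puncture at end; plasma cholesterol and triglycerides by automated procedures, expressed as percent reduction versus simultaneous untreated controls; Student's t test.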

[6] = test system: Rattus norvegicus; assay: Hypolipidemic activity in Wistar rat assessed as reduction in plasma cholesterol level at 445 umol/kg/day administered through diet; format: functional
Procedure, shortened: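 Young male Wistar rats (170-190 g initial weight) in groups of six, fed test compound admixed to Purina Lab Chow ad libitum. Actual daily dose derived from recorded food intake and body weight. Cardiac puncture blood taken at end of treatment; plasma cholesterol determined by automated method. Percent reduction from concurrently run untreated controls, significance by Student's t test.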

[7] = test system: Rattus norvegicus; assay: Increase in cholesterol level in Wistar rat liver at 201 umol/kg/day administered through diet for 4 days; format: ADME, organism-based; conditions: in vivo, po, 96 h
[8] = test system: Rattus norvegicus; assay: Increase in cholesterol level in Wistar rat liver at 98 umol/kg/day administered through diet for 4 days; format: ADME, organism-based; conditions: in vivo, po, 96 h
[9] = test system: Rattus norvegicus; assay: Increase in liver weight in Wistar rat at 445 umol/kg/day administered through diet; format: ADME, organism-based; conditions: in vivo, po
[10] = test system: Rattus norvegicus; assay: Increase in liver weight in Wistar rat at 98 umol/kg/day administered through diet for 4 days; format: ADME, organism-based; conditions: in vivo, po, 96 h
[11] = test system: Rattus norvegicus; assay: Hypolipidemic activity in Wistar rat assessed as reduction in plasma triglyceride level at 98 umol/kg/day administered through diet for 4 days; format: functional; conditions: 96 h
[12] = test system: Rattus norvegicus; assay: Hypolipidemic activity in Wistar rat assessed as reduction in plasma cholesterol level at 98 umol/kg/day administered through diet for 4 days; format: functional; conditions: 96 h; procedure, shortened: as §2
[13] = test system: Rattus norvegicus; assay: Increase in liver weight in Wistar rat at 489 umol/kg/day administered through diet for 10 days; format: ADME, organism-based; conditions: in vivo, po, 240 h
[14] = test system: Rattus norvegicus; assay: Increase in cholesterol level in Wistar rat liver at 489 umol/kg/day administered through diet for 10 days; format: ADME, organism-based; conditions: in vivo, po, 240 h
[15] = test system: Rattus norvegicus; assay: Hypolipidemic activity in Wistar rat assessed as reduction in plasma cholesterol level at 489 umol/kg/day administered through diet for 10 days; format: functional; conditions: 240 h
Procedure, shortened: (§3)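 Young male Wistar rats, 170-190 g initial weight, groups of six, given compound mixed thoroughly into Purina Lab Chow ad libitum for 4 or 10 days as stated. Daily dose calculated from food consumption and body weight. Bled by cardiac puncture at end of treatment; plasma cholesterol measured by automated procedure. Expressed as percent reduction versus simultaneous untreated control group; Student's t test.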

[16] = test system: Rattus norvegicus; assay: Hypolipidemic activity in Wistar rat assessed as reduction in plasma triglyceride level at 489 umol/kg/day administered through diet for 10 days; format: functional; conditions: 240 h
[17] = test system: Rattus norvegicus; assay: Increase in cholesterol level in Wistar rat liver at 444 umol/kg/day administered through diet for 10 days; format: ADME, organism-based; conditions: in vivo, po, 240 h
[18] = test system: Rattus norvegicus; assay: Hypolipidemic activity in Wistar rat assessed as reduction in plasma cholesterol level at 444 umol/kg/day administered through diet for 10 days; format: functional; conditions: 240 h; procedure, shortened: as §3
[19] = test system: Rattus norvegicus; assay: Hypolipidemic activity in Wistar rat assessed as reduction in plasma triglyceride level at 444 umol/kg/day administered through diet for 10 days; format: functional; conditions: 240 h
[20] = test system: Rattus norvegicus; assay: Increase in liver weight in Wistar rat at 444 umol/kg/day administered through diet for 10 days; format: ADME, organism-based; conditions: in vivo, po, 240 h
[21] = test system: Rattus norvegicus; assay: Increase in cholesterol level in Wistar rat liver at 461 umol/kg/day administered through diet for 4 days; format: ADME, organism-based; conditions: in vivo, po, 96 h
[22] = test system: Rattus norvegicus; assay: Increase in liver weight in Wistar rat at 461 umol/kg/day administered through diet for 4 days; format: ADME, organism-based; conditions: in vivo, po, 96 h
[23] = test system: Rattus norvegicus; assay: Hypolipidemic activity in Wistar rat assessed as reduction in plasma cholesterol level at 461 umol/kg/day administered through diet for 4 days; format: functional; conditions: 96 h; procedure, shortened: as §3
[24] = test system: Rattus norvegicus; assay: Increase in liver weight in Wistar rat at 392 umol/kg/day administered through diet for 10 days; format: ADME, organism-based; conditions: in vivo, po, 240 h
[25] = test system: Rattus norvegicus; assay: Hypolipidemic activity in Wistar rat assessed as reduction in plasma triglyceride level at 461 umol/kg/day administered through diet for 4 days; format: functional; conditions: 96 h
[26] = test system: Rattus norvegicus; assay: Hypolipidemic activity in Wistar rat assessed as reduction in plasma triglyceride level at 392 umol/kg/day administered through diet for 10 days; format: functional; conditions: 240 h
Procedure, shortened: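 Young male Wistar rats (170-190 g initial weight), groups of six, fed test compound mixed into Purina Lab Chow ad libitum; daily dose calculated from food consumption and body weight. Bled by cardiac puncture at end of treatment; plasma triglycerides measured by automated procedure. Results given as percent reduction versus a simultaneous untreated control group, with significance by Student's t test.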

[27] = test system: Rattus norvegicus; assay: Increase in liver weight in Wistar rat at 439 umol/kg/day administered through diet for 10 days; format: ADME, organism-based; conditions: in vivo, po, 240 h
Procedure, shortened: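 Male Wistar rats (170-190 g initial), groups of six, dosed via diet ad libitum for 4 or 10 days, daily dose from food consumption. Liver wet weight measured, expressed as g/100 g final body weight, compared with untreated controls run simultaneously.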

[28] = test system: Rattus norvegicus; assay: Hypolipidemic activity in Wistar rat assessed as reduction in plasma cholesterol level at 439 umol/kg/day administered through diet for 10 days; format: functional; conditions: 240 h; procedure, shortened: as §3
[29] = test system: Rattus norvegicus; assay: Increase in cholesterol level in Wistar rat liver at 392 umol/kg/day administered through diet for 10 days; format: ADME, organism-based; conditions: in vivo, po, 240 h
[30] = test system: Rattus norvegicus; assay: Hypolipidemic activity in Wistar rat assessed as reduction in plasma cholesterol level at 392 umol/kg/day administered through diet for 10 days; format: functional; conditions: 240 h; procedure, shortened: as §1
[31] = test system: Rattus norvegicus; assay: Increase in cholesterol level in Wistar rat liver at 439 umol/kg/day administered through diet for 10 days; format: ADME, organism-based; conditions: in vivo, po, 240 h
[32] = test system: Rattus norvegicus; assay: Hypolipidemic activity in Wistar rat assessed as reduction in plasma triglyceride level at 439 umol/kg/day administered through diet for 10 days; format: functional; conditions: 240 h
Procedure, shortened: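 Young male Wistar rats (initial weight 170-190 g), groups of six, fed compound mixed into Purina Lab Chow ad libitum for 4 or 10 days; daily dose calculated from food consumption and body weight. Bled by cardiac puncture; plasma cholesterol and triglycerides by automated procedures; percent reduction versus simultaneous untreated controls, Student's t test.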

CCCCCCCCCCCCCCOc1ccc(C(=O)OC)cc1
Activity [1]: 0%
inhibition in vivo at 445 µmol/kg [2]: 49%
inhibition in vivo at 201 µmol/kg [3]: 23%
Activity [4]: 12%
inhibition in vivo at 201 µmol/kg [5]: 70%
inhibition in vivo at 445 µmol/kg [6]: 6%
Activity [7]: 12%
Activity [8]: 0%
Activity [9]: 7%
Activity [10]: 0%
inhibition in vivo at 98 µmol/kg [11]: 72%
inhibition in vivo at 98 µmol/kg [12]: 27%

CCCCCCCCCCOc1ccc(C(=O)OC)cc1
Activity [13]: 19%
Activity [14]: 43%
inhibition in vivo at 489 µmol/kg [15]: 36%
inhibition in vivo at 489 µmol/kg [16]: 94%

CCCCCCCCCCCOc1ccc(C(=O)OC)cc1
Activity [17]: 41%
inhibition in vivo at 444 µmol/kg [18]: 45%
inhibition in vivo at 444 µmol/kg [19]: 88%
Activity [20]: 23%

CCCCCCCCCCCCCCOc1ccc(C(=O)OCC)cc1
Activity [21]: 20%
Activity [22]: 16%
inhibition in vivo at 461 µmol/kg [23]: 23%
Activity [24]: 2%
inhibition in vivo at 461 µmol/kg [25]: 42%
inhibition in vivo at 392 µmol/kg [26]: 61%
Activity [27]: 10%
inhibition in vivo at 439 µmol/kg [28]: 24%
Activity [29]: 0%
inhibition in vivo at 392 µmol/kg [30]: 33%
Activity [31]: 3%
inhibition in vivo at 439 µmol/kg [32]: 54%
